Measurements taken from ChEMBL document CHEMBL2057141, “Imidazolopiperazines: lead optimization of the second-generation antimalarial agents” (J Med Chem, 2012).

How the values were obtained:
[1] = test system: Plasmodium falciparum; assay: Antimalarial activity against Plasmodium falciparum 3D7 after 72 hrs by SYBR green fluorescence assay; type: functional, organism-based; conditions: 3D7, 72 h
Procedure, shortened: (§1)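 P. falciparum grown in O+ erythrocytes, screened in medium without human serum plus 0.5% Albumax II. Twelve-point half-log dilutions up to 10 μM final. 0.3% parasitemia, 2.5% hematocrit; 72 h at 37 °C under low-oxygen gas. Lysis buffer with SYBR Green added, 24 h at 25 °C, fluorescence read at 485/530 nm.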

[2] = test system: Plasmodium falciparum; assay: Antimalarial activity against Plasmodium falciparum W2 after 72 hrs by SYBR green fluorescence assay; type: functional, organism-based; conditions: W2, 72 h; procedure, shortened: as §1
[3] = molecular target: Voltage-gated inwardly rectifying potassium channel KCNH2 (Homo sapiens, UniProt Q12809); assay: Inhibition of human ERG channel expressed in CHO cells by patch clamp assay; type: cell-based
Sequence of Voltage-gated inwardly rectifying potassium channel KCNH2 (Q12809 whole entry): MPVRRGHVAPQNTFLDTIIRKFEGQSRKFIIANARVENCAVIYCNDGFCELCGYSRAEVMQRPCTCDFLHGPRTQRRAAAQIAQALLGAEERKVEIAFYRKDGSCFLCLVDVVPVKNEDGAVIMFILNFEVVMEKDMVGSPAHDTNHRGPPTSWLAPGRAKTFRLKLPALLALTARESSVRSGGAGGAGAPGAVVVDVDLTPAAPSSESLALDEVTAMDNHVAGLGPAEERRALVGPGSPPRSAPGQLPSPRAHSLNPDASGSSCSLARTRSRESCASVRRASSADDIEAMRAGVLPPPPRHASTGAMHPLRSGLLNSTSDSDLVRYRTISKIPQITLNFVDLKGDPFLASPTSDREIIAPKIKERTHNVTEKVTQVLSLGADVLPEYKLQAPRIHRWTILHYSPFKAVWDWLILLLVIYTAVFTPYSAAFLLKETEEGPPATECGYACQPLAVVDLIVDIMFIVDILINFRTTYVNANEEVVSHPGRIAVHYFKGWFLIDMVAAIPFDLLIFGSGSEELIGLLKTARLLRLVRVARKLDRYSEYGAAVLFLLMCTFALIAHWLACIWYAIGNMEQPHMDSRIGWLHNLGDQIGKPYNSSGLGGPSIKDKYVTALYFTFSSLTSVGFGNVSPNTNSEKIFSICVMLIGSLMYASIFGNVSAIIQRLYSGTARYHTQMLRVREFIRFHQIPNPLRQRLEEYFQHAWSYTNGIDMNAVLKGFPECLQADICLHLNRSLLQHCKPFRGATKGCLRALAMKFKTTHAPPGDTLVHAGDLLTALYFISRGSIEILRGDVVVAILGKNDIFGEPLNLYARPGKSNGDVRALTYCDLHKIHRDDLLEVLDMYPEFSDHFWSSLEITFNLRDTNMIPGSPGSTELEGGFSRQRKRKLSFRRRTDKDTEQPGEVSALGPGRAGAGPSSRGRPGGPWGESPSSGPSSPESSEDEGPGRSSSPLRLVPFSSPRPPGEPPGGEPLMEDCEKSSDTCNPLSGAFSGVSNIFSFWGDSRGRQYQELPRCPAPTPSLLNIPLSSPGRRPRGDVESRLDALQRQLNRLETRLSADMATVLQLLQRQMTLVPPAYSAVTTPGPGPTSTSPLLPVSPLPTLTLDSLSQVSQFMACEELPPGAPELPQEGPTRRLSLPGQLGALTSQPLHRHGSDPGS

[4] = Permeability of the compound by PAMPA; type: ADME
Procedure, shortened: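 PAMPA in 96-well filter plates. Permeated compound quantified by UV absorbance at 260–290 nm. Reported as percentage absorbed.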

[5] = Apparent permeability across apical to basolateral side in human Caco2 cells by LC/MS analysis; type: ADME, cell-based; conditions: Caco-2
Procedure, shortened: (§2)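 Caco-2 monolayers in 96-well format. Compound measured in apical and basolateral chambers by LC/MS, giving Papp in the A–B and B–A directions. Values reported in cm/s × 10⁶.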

[6] = Apparent permeability across basolateral to apical side in human Caco2 cells by LC/MS analysis; type: ADME, cell-based; conditions: Caco-2; procedure, shortened: as §2
[7] = Volume of distribution in Balb/c mouse at 5 mg/kg, iv; type: ADME, organism-based; set-up: dose 5 mg/kg, route intravenous; conditions: in vivo
Procedure, shortened: (§3)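 Male Balb/c mice (n = 3 per group). Compound as a 2.5 mg/mL solution in PEG300/D5W 3:1, filtered. Given by lateral tail vein at 5 mg/kg (2 mL/kg) or orally at 20 mg/kg (8 mL/kg). Six serial 50 μL retro-orbital blood samples to 24 h, heparinized plasma. Plasma extracted with acetonitrile:methanol 3:1 with internal standard, LC-MS/MS. Noncompartmental analysis; F = AUCpo×dose_iv/AUCiv×dose_po.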

[8] = Clearance in Balb/c mouse plasma at 5 mg/kg, iv; type: ADME, organism-based; set-up: dose 5 mg/kg, route intravenous; procedure, shortened: as §3
[9] = Half life in Balb/c mouse at 5 mg/kg, iv; type: ADME, organism-based; set-up: dose 5 mg/kg, route intravenous; conditions: in vivo; procedure, shortened: as §3
[10] = test system: Mus musculus; assay: AUC (0 to 24 hrs) in Balb/c mouse at 5 mg/kg, iv; type: ADME, organism-based, Plasma; set-up: time < 24 hr, dose 5 mg/kg, route intravenous; conditions: in vivo; procedure, shortened: as §3
[11] = Cmax in Balb/c mouse at 20 mg/kg, po; type: ADME, organism-based; set-up: dose 20 mg/kg, route oral; conditions: in vivo; procedure, shortened: as §3
[12] = Tmax in Balb/c mouse at 20 mg/kg, po; type: ADME, organism-based; set-up: dose 20 mg/kg, route oral; conditions: in vivo; procedure, shortened: as §3
[13] = Half life in Balb/c mouse at 20 mg/kg, po; type: ADME, organism-based; set-up: dose 20 mg/kg, route oral; conditions: in vivo; procedure, shortened: as §3
[14] = test system: Mus musculus; assay: AUC (0 to 24 hrs) in Balb/c mouse at 20 mg/kg, po; type: ADME, organism-based, Plasma; set-up: time < 24 hr, dose 20 mg/kg, route oral; conditions: in vivo; procedure, shortened: as §3
[15] = test system: Mus musculus; assay: Oral bioavailability in Balb/c mouse at 20 mg/kg; type: ADME, organism-based; conditions: in vivo; procedure, shortened: as §3
[16] = test system: Plasmodium berghei; assay: Antimalarial activity against Plasmodium berghei ANKA expressing GFP infected in NMRI mouse assessed as reduction of parasite level in blood at 30 mg/kg, po administered 24 hrs post infection measured after 72 hrs post infection by flow cytometry; type: functional; set-up: scale not given: the % may be the effect or the level left
Procedure, shortened: (§4)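 Female NMRI mice (20–22 g, n=3) are infected i.v. with 2×10^7 P. berghei GFP ANKA-infected erythrocytes. Oral compound in 75% PEG300/25% D5W is given at 10 mL/kg, once at 24 h or daily at 24/48/72 h post-infection. Parasitemia is read by flow cytometry at 72 h (single dose) or 96 h (triple dose). Activity is % reduction of mean parasitemia versus untreated controls.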

[17] = test system: Plasmodium berghei; assay: Antimalarial activity against Plasmodium berghei ANKA expressing GFP infected in NMRI mouse assessed as reduction of parasite level in blood at 100 mg/kg, po administered 24 hrs post infection measured after 72 hrs post infection by flow cytometry; type: functional; set-up: scale not given: the % may be the effect or the level left; procedure, shortened: as §4
[18] = test system: Plasmodium berghei; assay: Antimalarial activity against Plasmodium berghei ANKA expressing GFP infected in NMRI mouse assessed as reduction of parasite level in blood at 30 mg/kg, po administered 24 hrs post infection qd for 3 days measured after 96 hrs post infection by flow cytometry; type: functional; set-up: scale not given: the % may be the effect or the level left; procedure, shortened: as §4
[19] = test system: Plasmodium berghei; assay: Antimalarial activity against Plasmodium berghei ANKA expressing GFP infected in po dosed NMRI mouse assessed as reduction of parasite level in blood administered 24 hrs post infection measured after 72 hrs post infection by flow cytometry; type: functional
[20] = test system: Plasmodium berghei; assay: Antimalarial activity against Plasmodium berghei ANKA expressing GFP infected in NMRI mouse assessed as increase of mouse survival at 30 mg/kg, po administered 24 hrs post infection (reference value: 6 to 7 days); type: functional
[21] = test system: Plasmodium berghei; assay: Antimalarial activity against Plasmodium berghei ANKA expressing GFP infected in NMRI mouse assessed as increase of mouse survival at 100 mg/kg, po administered 24 hrs post infection (reference value: 6 to 7 days); type: functional
[22] = test system: Plasmodium berghei; assay: Antimalarial activity against Plasmodium berghei ANKA expressing GFP infected in NMRI mouse assessed as increase of mouse survival at 30 mg/kg, po administered 24 hrs post infection qd for 3 days (reference value: 6 to 7 days); type: functional
[23] = Cmax in Wistar rat at 10 mg/kg, po; type: ADME, organism-based; set-up: dose 10 mg/kg, route oral; conditions: in vivo
Procedure, shortened: (§5)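 Rat snapshot PK: two Wistar rats dosed orally at 10 mg/kg, formulated at 2.5 mg/mL in 75% PEG300/25% D5W. Blood (100 μL) taken at 0.5, 1, 3 and 5 h post dose. Plasma pooled by sampling time, then analysed by LC-MS/MS.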

[24] = test system: Rattus norvegicus; assay: Dose normalized AUC (0 to 5 hrs) in Wistar rat at 10 mg/kg, po; type: ADME, organism-based; set-up: dose 10 mg/kg, route oral; conditions: in vivo; procedure, shortened: as §5
[25] = Cytotoxicity against human 293T cells; type: cell-based; conditions: HEK-293T cells
[26] = Cytotoxicity against mouse BA/F3 cells; type: cell-based; conditions: baf3
[27] = test system: CHO; assay: Cytotoxicity against CHO cells; type: cell-based, Cricetulus griseus; conditions: chinese hamster
[28] = Cytotoxicity against human Hep2 cells; type: cell-based; conditions: HEp-2 cells
[29] = Cytotoxicity against human HuH7 cells; type: cell-based; conditions: Huh-7 cells
[30] = Clearance in Wistar rat at 3 mg/kg, iv; type: ADME, organism-based; set-up: dose 3 mg/kg, route intravenous; conditions: in vivo
Procedure, shortened: (§6)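 Wistar rats, three per route. Dosed IV at 3 mg/kg or orally at 10, 30 or 100 mg/kg; the 100 mg/kg arm used a suspension, others a 2.5 mg/mL filtered 75% PEG300/25% D5W formulation. Six 100 μL blood samples serially per rat within 24 h. LC-MS/MS of plasma, noncompartmental parameters; F is dose-corrected AUCpo/AUCiv.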

[31] = Half life in Wistar rat at 3 mg/kg, iv; type: ADME, organism-based; set-up: dose 3 mg/kg, route intravenous; conditions: in vivo; procedure, shortened: as §6
[32] = AUC in Wistar rat at 3 mg/kg, iv; type: ADME, organism-based; set-up: dose 3 mg/kg, route intravenous; conditions: plasma; procedure, shortened: as §6
[33] = Cmax in Wistar rat at 30 mg/kg, po; type: ADME, organism-based; set-up: dose 30 mg/kg, route oral; conditions: in vivo; procedure, shortened: as §6
[34] = Tmax in Wistar rat at 10 mg/kg, po; type: ADME, organism-based; set-up: dose 10 mg/kg, route oral; conditions: in vivo
[35] = Tmax in Wistar rat at 30 mg/kg, po; type: ADME, organism-based; set-up: dose 30 mg/kg, route oral; conditions: in vivo; procedure, shortened: as §6
[36] = Tmax in Wistar rat at 100 mg/kg, po; type: ADME, organism-based; set-up: dose 100 mg/kg, route oral; conditions: in vivo; procedure, shortened: as §6
[37] = Half life in Wistar rat at 10 mg/kg, po; type: ADME, organism-based; set-up: dose 10 mg/kg, route oral; conditions: in vivo
[38] = Half life in Wistar rat at 30 mg/kg, po; type: ADME, organism-based; set-up: dose 30 mg/kg, route oral; conditions: in vivo; procedure, shortened: as §6
[39] = Half life in Wistar rat at 100 mg/kg, po; type: ADME, organism-based; set-up: dose 100 mg/kg, route oral; conditions: in vivo; procedure, shortened: as §6
[40] = AUC (all) in Wistar rat at 10 mg/kg, po; type: ADME, organism-based; set-up: dose 10 mg/kg, route oral; conditions: plasma; procedure, shortened: as §6
[41] = AUC (all) in Wistar rat at 30 mg/kg, po; type: ADME, organism-based; set-up: dose 30 mg/kg, route oral; conditions: plasma; procedure, shortened: as §6
[42] = AUC (all) in Wistar rat at 100 mg/kg, po; type: ADME, organism-based; set-up: dose 100 mg/kg, route oral; conditions: plasma; procedure, shortened: as §6
[43] = Oral bioavailability in Wistar rat at 10 mg/kg; type: ADME, organism-based; conditions: in vivo; procedure, shortened: as §6
[44] = Oral bioavailability in Wistar rat at 30 mg/kg; type: ADME, organism-based; conditions: in vivo; procedure, shortened: as §6
[45] = Oral bioavailability in Wistar rat at 100 mg/kg; type: ADME, organism-based; conditions: in vivo; procedure, shortened: as §6

CC1(C)c2nc(-c3ccc(F)cc3)c(Nc3ccc(F)cc3)n2CCN1C(=O)CN [GANAPLACIDE]
EC50 [1]: 0.01 µM | EC50 [2]: 0.006 µM | IC50 [3]: 13.4 µM | permeability [4]: 51.8% | Papp A→B [5]: 1.26 ×10⁻⁶ cm/s | Papp B→A [6]: 2.99 ×10⁻⁶ cm/s | Vd [7]: 10.2 L/kg | clearance [8]: 49.2 mL/min/kg | half-life [9]: 2 h | AUC [10]: 4.119 µM·h | Cmax [11]: 1540 nM | Tmax [12]: 1 h | half-life [13]: 4.35 h | AUC [14]: 12.155 µM·h | F [15]: 74% | Activity [16]: 99.5% | Activity [17]: 99.4% | Activity [18]: 99.8% | ED99 [19]: 2.2 mg/kg | Survival [20]: 16.3 days | Survival [21]: 14 days | Survival [22]: 17.7 days | Cmax ([23]; Wistar): 126 nM | Cmax [23]: 91 nM | AUC/dose [24]: 1.2 min.ug/ml/(mg/kg) | CC50 [25]: > 12 µM | CC50 [26]: > 12 µM | CC50 [27]: > 12 µM | CC50 [28]: > 12 µM | CC50 [29]: > 12 µM | clearance [30]: 67.5 mL/min/kg | half-life [31]: 4.6 h | AUC [32]: 1.83 µM·h | Cmax [33]: 580 nM | Tmax [34]: 1.5 h | Tmax [35]: 4.3 h | Tmax [36]: 8 h | half-life [37]: 4.7 h | half-life [38]: 6.3 h | half-life [39]: 8.4 h | AUC [40]: 0.974 µM·h | AUC [41]: 7.34 µM·h | AUC [42]: 34.9 µM·h | bioavailability [43]: 20% | bioavailability [44]: 40% | bioavailability [45]: 57%
